Measurements reported in publication PMC3607822 (The Journal of General Physiology, 2013).
Positions count from the first letter of the chain named. Like-named read-outs stand apart in the source and are kept apart here.

How the values were obtained:
[1] = target: T1, CNGA3 P99L, A105P (PA-LP) channels (Homo sapiens, UniProt Q16281, A105P/P99L); experiment: Inside-out patch clamp, CNGA3 P99L, A105P; assay type: biochemical; conditions: for EC50: read-out: K1/2 cGMP
T1 sequence (Q16281 1-694 P99L/A105P): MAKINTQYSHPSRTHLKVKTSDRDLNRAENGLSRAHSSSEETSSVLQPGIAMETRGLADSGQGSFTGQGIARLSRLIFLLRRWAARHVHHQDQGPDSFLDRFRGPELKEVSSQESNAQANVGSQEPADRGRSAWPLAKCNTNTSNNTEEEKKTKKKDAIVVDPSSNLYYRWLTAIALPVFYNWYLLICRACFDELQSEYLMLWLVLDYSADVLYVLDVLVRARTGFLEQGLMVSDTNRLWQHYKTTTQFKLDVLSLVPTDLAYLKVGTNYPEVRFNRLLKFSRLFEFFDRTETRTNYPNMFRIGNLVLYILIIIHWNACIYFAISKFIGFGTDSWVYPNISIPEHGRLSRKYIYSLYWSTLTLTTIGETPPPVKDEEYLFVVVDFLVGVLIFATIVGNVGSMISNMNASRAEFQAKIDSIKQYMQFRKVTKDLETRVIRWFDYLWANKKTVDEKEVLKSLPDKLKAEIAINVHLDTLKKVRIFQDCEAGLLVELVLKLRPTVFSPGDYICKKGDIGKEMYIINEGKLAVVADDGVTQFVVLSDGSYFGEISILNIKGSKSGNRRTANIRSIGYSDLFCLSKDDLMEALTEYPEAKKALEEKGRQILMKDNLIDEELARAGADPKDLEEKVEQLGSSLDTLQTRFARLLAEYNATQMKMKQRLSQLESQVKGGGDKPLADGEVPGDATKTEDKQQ

[2] = target: CNGA3 N5R-A, 613X channels (Homo sapiens, UniProt Q16281, R72A/R75A/R81A/R82A/R86A); experiment: Inside-out patch clamp, CNGA3 N5R-A, 613X; assay type: biochemical
Chain of CNGA3 N5R-A, 613X channels (Q16281 1-612 R72A/R75A/R81A/R82A/R86A limits assumed): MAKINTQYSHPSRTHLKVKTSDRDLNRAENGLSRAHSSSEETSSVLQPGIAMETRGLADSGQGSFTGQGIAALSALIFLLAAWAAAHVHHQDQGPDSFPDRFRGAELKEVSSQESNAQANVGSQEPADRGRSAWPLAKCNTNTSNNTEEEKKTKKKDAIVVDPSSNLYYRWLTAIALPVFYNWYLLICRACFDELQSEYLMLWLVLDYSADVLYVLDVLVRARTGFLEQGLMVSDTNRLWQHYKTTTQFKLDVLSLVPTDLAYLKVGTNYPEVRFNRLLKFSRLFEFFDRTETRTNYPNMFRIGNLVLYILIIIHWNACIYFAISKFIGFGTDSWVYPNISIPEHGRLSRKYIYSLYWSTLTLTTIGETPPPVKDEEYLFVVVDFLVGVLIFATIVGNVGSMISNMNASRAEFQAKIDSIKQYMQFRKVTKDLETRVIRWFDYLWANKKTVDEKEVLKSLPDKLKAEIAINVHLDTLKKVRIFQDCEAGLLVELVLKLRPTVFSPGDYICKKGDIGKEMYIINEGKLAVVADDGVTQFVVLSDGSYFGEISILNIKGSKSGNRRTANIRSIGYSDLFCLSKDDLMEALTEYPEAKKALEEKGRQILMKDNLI

[3] = target: CNGA3 N2R-A, 613X channels (Homo sapiens, UniProt Q16281, R101A/R103A); experiment: Inside-out patch clamp, CNGA3 N2R-A, 613X; assay type: biochemical
Chain of CNGA3 N2R-A, 613X channels (Q16281 1-612 R101A/R103A limits assumed): as the sequence (Q16281 1-612 R72A/R75A/R81A/R82A/R86A limits assumed) above, with A72R, A75R, A81R, A82R, A86R, R101A, R103A counted along it

CNGA3 D609K channels = CNGA3 D609K channels (Homo sapiens, UniProt Q16281, D609K); experiment: Inside-out patch clamp, CNGA3 D609K; assay type: biochemical; conditions: estimated using tetracaine block
Chain of CNGA3 D609K channels (Q16281 whole entry D609K): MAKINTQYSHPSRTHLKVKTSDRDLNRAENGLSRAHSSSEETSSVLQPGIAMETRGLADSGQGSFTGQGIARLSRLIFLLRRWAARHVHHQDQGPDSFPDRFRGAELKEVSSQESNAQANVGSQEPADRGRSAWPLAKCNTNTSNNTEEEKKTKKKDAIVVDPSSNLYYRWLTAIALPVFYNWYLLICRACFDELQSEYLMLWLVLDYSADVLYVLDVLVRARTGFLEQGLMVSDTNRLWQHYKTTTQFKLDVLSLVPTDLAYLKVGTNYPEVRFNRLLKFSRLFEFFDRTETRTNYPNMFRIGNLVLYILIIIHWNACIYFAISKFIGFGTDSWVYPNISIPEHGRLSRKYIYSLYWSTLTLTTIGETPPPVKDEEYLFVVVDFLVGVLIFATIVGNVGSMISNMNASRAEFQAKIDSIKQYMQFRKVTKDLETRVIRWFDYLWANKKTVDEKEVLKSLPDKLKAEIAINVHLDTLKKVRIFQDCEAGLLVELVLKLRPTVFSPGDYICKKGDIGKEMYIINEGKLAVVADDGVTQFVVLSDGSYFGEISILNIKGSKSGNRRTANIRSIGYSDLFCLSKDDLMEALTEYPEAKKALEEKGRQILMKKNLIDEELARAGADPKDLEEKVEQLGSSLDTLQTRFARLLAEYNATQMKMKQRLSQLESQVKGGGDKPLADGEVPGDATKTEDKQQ

[4] = target: T2, heteromeric CNGA3+CNGB3 channels (Homo sapiens, UniProt Q16281+Q9NQW8); experiment: Inside-out patch clamp, heteromeric CNGA3+CNGB3; assay type: biochemical; conditions: for EC50: read-out: K1/2 cGMP
T2 sequence (Q16281 1-694): T1 sequence (Q16281 1-694 P99L/A105P) with L99P, P105A
T2 sequence (Q9NQW8 1-809): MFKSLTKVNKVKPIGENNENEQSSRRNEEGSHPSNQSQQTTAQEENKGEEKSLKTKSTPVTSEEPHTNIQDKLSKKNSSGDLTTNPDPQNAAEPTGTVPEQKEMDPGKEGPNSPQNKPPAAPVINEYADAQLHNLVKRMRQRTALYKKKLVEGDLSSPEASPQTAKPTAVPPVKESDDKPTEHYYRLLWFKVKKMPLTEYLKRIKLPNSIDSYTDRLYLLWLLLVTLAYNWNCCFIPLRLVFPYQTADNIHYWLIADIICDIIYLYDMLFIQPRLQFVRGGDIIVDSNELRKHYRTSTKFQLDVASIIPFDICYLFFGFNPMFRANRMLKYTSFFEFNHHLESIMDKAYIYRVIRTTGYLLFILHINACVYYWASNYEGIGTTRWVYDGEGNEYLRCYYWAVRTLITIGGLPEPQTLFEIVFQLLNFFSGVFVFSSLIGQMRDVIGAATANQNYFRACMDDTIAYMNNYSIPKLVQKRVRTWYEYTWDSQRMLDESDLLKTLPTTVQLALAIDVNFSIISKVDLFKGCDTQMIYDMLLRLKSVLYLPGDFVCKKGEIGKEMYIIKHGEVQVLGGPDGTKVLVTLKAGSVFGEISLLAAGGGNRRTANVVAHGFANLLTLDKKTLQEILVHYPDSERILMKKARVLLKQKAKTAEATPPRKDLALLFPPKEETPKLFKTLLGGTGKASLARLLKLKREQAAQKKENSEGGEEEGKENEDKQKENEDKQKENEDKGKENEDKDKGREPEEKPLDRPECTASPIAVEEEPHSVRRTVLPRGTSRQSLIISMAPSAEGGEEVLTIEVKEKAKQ

GST fusion A3C-635X = GST fusion A3C-635X (Homo sapiens, UniProt Q16281); experiment: In vitro PIP3-agarose bead pull-down, A3C-635X; assay type: binding; conditions: PIP3-agarose beads, anti-GST immunoblot; compared with A3C
Procedure, shortened: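 Recombinant GST fusions of channel fragments expressed in E. coli and purified; soluble fraction kept after 20,000 g, 4°C, 30 min. Protein (2 µg/ml) rocked with PIP3- or control agarose beads, 2 h, 4°C, in 10 mM Hepes pH 7.4, 50 mM NaCl, 2 mM EDTA, 0.25% Triton X-100, 0.25% NP-40. Five washes, elution in sample buffer, reducing SDS gel, anti-GST (1:2,000, overnight) immunoblot, chemiluminescence; […].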

[5] = representative patch, before PIP3
[6] = read-out: K1/2 cGMP, +80 mV, no PIPn
[7] = representative patch, before PIP2
[8] = representative patch, 1 µM PIP3
[9] = mean, after 1 µM PIP3 or 10 µM PIP2
[10] = representative patch, after PIP3 or PIP2

Compound `Nc1nc2c(ncn2[C@@H]2O[C@@H]3COP(=O)(O)O[C@H]3[C@H]2O)c(=O)[nH]1` [cGMP, cyclic guanosine monophosphate] has an EC50 ([1]; +80 mV, no PIPn) of 5.3 ± 0.18 µM, an EC50 [1, 5] of 5.7 µM and a Hill coefficient h [1, 5] of 1.7. For the same compound, the “Po max cGMP” value ([1]; saturating cGMP) was 0.95 ± 0.01 (4), the Hill coefficient ([2]; cGMP activation) was 1.71 ± 0.05 (8) and the EC50 [2, 6] was 16.7 ± 0.98 µM. The Hill coefficient ([3]; cGMP activation) was 1.68 ± 0.03 (4), the EC50 [3, 6] was 16.1 ± 0.59 µM and the “Po max cGMP” value (CNGA3 D609K channels) was 0.78 ± 0.01. The Hill coefficient h ([4]; mean, before PIPn) was 1.9, the EC50 ([4]; mean, before PIPn) was 13.5 ± 0.6 µM and the EC50 [4, 7] was 12.8 µM. It also gave an EC50 [4, 5] of 16.1 µM, a Hill coefficient h [4, 7] of 1.8 and a Hill coefficient h [4, 5] of 2.05.
For “phosphatidylinositol (3,4,5)-trisphosphate [PIP3]”, the “Hill coefficient h after phosphoinositide” value ([1]; after PIP3 or PIP2 application) was 1.8, the “K1/2 cGMP after phosphoinositide” value ([1]; after PIP3 or PIP2 application) was 9.4 ± 0.9 µM and the “Hill coefficient h after PIP3” value [1, 8] was 1.7. For the same compound, the “K1/2 cGMP after PIP3” value [1, 8] was 11.4 µM, the “fold shift of K1/2 cGMP to higher concentration” value ([4]; 1 µM PIP3) was ~1.5 fold and the “effect on currents elicited by 5 µM cGMP” value ([4]; 1 µM PIP3 or 10 µM PIP2) was “attenuated the currents”. The “Imax cAMP/cGMP after phosphoinositide” value ([4]; after PIP2 or PIP3 application) was 0.30 ± 0.03, the “Hill coefficient h after phosphoinositide” value [4, 9] was 1.6 and the “K1/2 cGMP after phosphoinositide” value [4, 9] was 20.8 ± 1.4 µM. The “Hill coefficient h after phosphoinositide” value [4, 10] was 2.0, the “K1/2 cGMP after phosphoinositide” value [4, 10] was 26.5 µM and the “Imax cGMP compared with initial values” ([4]; saturating cGMP, after 1 µM PIP3 or 10 µM PIP2) was 95.4 ± 2.8%. For the same compound, the “in vitro PIP3 binding” value (GST fusion A3C-635X) was “attenuated binding to PIP3 beads”.
